Data reported in ChEMBL document CHEMBL5724801, “EUbOPEN Chemogenomics Library - Multiplex” (2024).
Where “and” joins values, the source holds several entries; their conditions need not be identical. Identical values can stand only once.

Columns and labels:
Fibroblast = experiment: Multiplex assay against human fibroblast; format: toxicity, cell-based
In short: (§1)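 Cells stained live at seeding with Hoechst33342, BioTracker Green Microtubule Cytoskeleton Dye, MitoTracker Red and Annexin V Alexa Fluor 680 were imaged on a CQ1 microscope at 37°C and 5% CO2 after compound addition. Their classification by CellPathfinder machine-learning gating ran from Hoechst high-intensity objects versus normal cells, to healthy, pyknosed or fragmented nuclei among normal cells, to mitotic or apoptotic among pyknosed cells. Tubulin, mitochondrial-mass and membrane-permeability phenotypes are per cents of healthy-nucleus cells.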

HEK-293T = experiment: Multiplex assay against HEK293T; format: toxicity, cell-based; conditions: human; in short: as §1
[1] = 12 h, 1 µM, compound concentration 1 uM
[2] = 12 h, 10 µM, compound concentration 10 uM
[3] = 24 h, 1 µM, compound concentration 1 uM
[4] = 24 h, 10 µM, compound concentration 10 uM
[5] = 48 h, 1 µM, compound concentration 1 uM
[6] = 48 h, 10 µM, compound concentration 10 uM

For `CC(C)CNc1nc(N2CCN(CC3CCCOC3)CC2)ncc1C(=O)NCc1ccccc1` (stereo not drawn), which “Population Apoptotic (%)” value (Fibroblast; [1]) is on record?
The value was 34% and 80.22%.

And the “Population Fragmented Nuclei (%)” value (Fibroblast; [1])?
The value was 39.83% and 19.74%.

What about the “Population Healthy Nuclei (%)” value (Fibroblast; [1]) of the same compound?
Its value is 17.8% and 20.39%.

And the “Population Hoechst High Intensity Objects (%)” value (Fibroblast; [1])?
The value was 0%.

And the “Population Membrane Permeable-Phenotype (%)” value (Fibroblast; [1])?
Its value is 9.52% and 19.35%.

What about the “Population Mitochondria Different-Phenotype (%)” value (Fibroblast; [1]) of the same compound?
The value was 9.52% and 6.45%.

And the “Population Normal (%)” value (Fibroblast; [1])?
The value was 100%.

What about the “Population Pyknosed Nuclei (%)” value (Fibroblast; [1]) of the same compound?
The value was 42.37% and 59.87%.

And the “Total Cell Count” value (Fibroblast; [1])?
The value was 118 and 152.

What about the “Population Apoptotic (%)” value (Fibroblast; [2]) of the same compound?
The value was 39.68% and 87.25%.

What about the “Population Fragmented Nuclei (%)” value (Fibroblast; [2]) of the same compound?
The value was 33.58% and 21.43%.

What about the “Population Healthy Nuclei (%)” value (Fibroblast; [2]) of the same compound?
The value was 19.4% and 12.34%.

And the “Population Hoechst High Intensity Objects (%)” value (Fibroblast; [2])?
The value was 0%.

What about the “Population Mitochondria Different-Phenotype (%)” value (Fibroblast; [2]) of the same compound?
The value was 57.69% and 63.16%.

And the “Population Normal (%)” value (Fibroblast; [2])?
Its value is 100%.

What about the “Population Pyknosed Nuclei (%)” value (Fibroblast; [2]) of the same compound?
The value was 47.01% and 66.23%.

And the “Population Tubulin-Different-Phenotype (%)” value (Fibroblast; [2])?
Its value is 57.69% and 94.74%.

And the “Total Cell Count” value (Fibroblast; [2])?
The value was 134 and 154.

What about the “Population Apoptotic (%)” value (Fibroblast; [3]) of the same compound?
The value was 32.61% and 81.58%.

And the “Population Healthy Nuclei (%)” value (Fibroblast; [3])?
Its value is 30.28% and 37.59%.

What about the “Population Hoechst High Intensity Objects (%)” value (Fibroblast; [3]) of the same compound?
Its value is 0%.

What about the “Population Membrane Permeable-Phenotype (%)” value (Fibroblast; [3]) of the same compound?
Its value is 9.09% and 24.53%.

What about the “Population Mitochondria Different-Phenotype (%)” value (Fibroblast; [3]) of the same compound?
Its value is 24.24% and 15.09%.

And the “Population Normal (%)” value (Fibroblast; [3])?
Its value is 100%.

What about the “Population Pyknosed Nuclei (%)” value (Fibroblast; [3]) of the same compound?
Its value is 42.2% and 53.9%.

What about the “Population Tubulin-Different-Phenotype (%)” value (Fibroblast; [3]) of the same compound?
Its value is 39.39% and 67.92%.

And the “Total Cell Count” value (Fibroblast; [3])?
The value was 109 and 141.

And the “Population Apoptotic (%)” value (Fibroblast; [4])?
The value was 59.65% and 72.31%.

What about the “Population Fragmented Nuclei (%)” value (Fibroblast; [4]) of the same compound?
The value was 28.46% and 10.32%.

What about the “Population Healthy Nuclei (%)” value (Fibroblast; [4]) of the same compound?
Its value is 27.69% and 47.74%.

What about the “Population Hoechst High Intensity Objects (%)” value (Fibroblast; [4]) of the same compound?
Its value is 0%.

And the “Population Mitochondria Different-Phenotype (%)” value (Fibroblast; [4])?
Its value is 58.33% and 47.3%.

What about the “Population Mitotic Cells (%)” value (Fibroblast; [4]) of the same compound?
The value was 40.35% and 27.69%.

What about the “Population Normal (%)” value (Fibroblast; [4]) of the same compound?
Its value is 100%.

What about the “Population Pyknosed Nuclei (%)” value (Fibroblast; [4]) of the same compound?
The value was 43.85% and 41.94%.

And the “Population Tubulin-Different-Phenotype (%)” value (Fibroblast; [4])?
Its value is 66.67% and 87.84%.

And the “Total Cell Count” value (Fibroblast; [4])?
Its value is 130 and 155.

What about the “Population Apoptotic (%)” value (Fibroblast; [5]) of the same compound?
The value was 33.33% and 68.42%.

And the “Population Fragmented Nuclei (%)” value (Fibroblast; [5])?
The value was 15.25% and 14.4%.

What about the “Population Healthy Nuclei (%)” value (Fibroblast; [5]) of the same compound?
The value was 64.41% and 70.4%.

What about the “Population Hoechst High Intensity Objects (%)” value (Fibroblast; [5]) of the same compound?
Its value is 0%.

What about the “Population Membrane Permeable-Phenotype (%)” value (Fibroblast; [5]) of the same compound?
Its value is 13.16% and 19.32%.

And the “Population Mitochondria Different-Phenotype (%)” value (Fibroblast; [5])?
Its value is 36.84% and 19.32%.

What about the “Population Mitotic Cells (%)” value (Fibroblast; [5]) of the same compound?
The value was 66.67% and 31.58%.

What about the “Population Normal (%)” value (Fibroblast; [5]) of the same compound?
The value was 100%.

And the “Population Pyknosed Nuclei (%)” value (Fibroblast; [5])?
The value was 20.34% and 15.2%.

What about the “Population Tubulin-Different-Phenotype (%)” value (Fibroblast; [5]) of the same compound?
The value was 35.53% and 67.05%.

What about the “Total Cell Count” value (Fibroblast; [5]) of the same compound?
Its value is 118 and 125.

What about the “Population Apoptotic (%)” value (Fibroblast; [6]) of the same compound?
The value was 52.78% and 75%.

And the “Population Fragmented Nuclei (%)” value (Fibroblast; [6])?
Its value is 19.46% and 17.61%.

And the “Population Healthy Nuclei (%)” value (Fibroblast; [6])?
The value was 56.38% and 72.33%.

And the “Population Hoechst High Intensity Objects (%)” value (Fibroblast; [6])?
Its value is 0%.

What about the “Population Mitochondria Different-Phenotype (%)” value (Fibroblast; [6]) of the same compound?
The value was 60.71% and 47.83%.

And the “Population Mitotic Cells (%)” value (Fibroblast; [6])?
The value was 47.22% and 25%.

What about the “Population Normal (%)” value (Fibroblast; [6]) of the same compound?
Its value is 100%.

And the “Population Pyknosed Nuclei (%)” value (Fibroblast; [6])?
The value was 24.16% and 10.06%.

What about the “Population Tubulin-Different-Phenotype (%)” value (Fibroblast; [6]) of the same compound?
Its value is 70.24% and 84.35%.

What about the “Total Cell Count” value (Fibroblast; [6]) of the same compound?
The value was 149 and 159.

And the “Population Apoptotic (%)” value (HEK-293T; [1])?
Its value is 11.7% and 11.21%.

What about the “Population Fragmented Nuclei (%)” value (HEK-293T; [1]) of the same compound?
Its value is 1.89% and 4.9%.

And the “Population Hoechst High Intensity Objects (%)” value (HEK-293T; [1])?
Its value is 0.31% and 0%.

What about the “Population Membrane Permeable-Phenotype (%)” value (HEK-293T; [1]) of the same compound?
Its value is 0%.

What about the “Population Mitotic Cells (%)” value (HEK-293T; [1]) of the same compound?
Its value is 88.3% and 88.79%.

What about the “Population Normal (%)” value (HEK-293T; [1]) of the same compound?
The value was 99.69% and 100%.

And the “Population Pyknosed Nuclei (%)” value (HEK-293T; [1])?
Its value is 53.94% and 81.12%.

And the “Population Tubulin-Different-Phenotype (%)” value (HEK-293T; [1])?
Its value is 13.57% and 25%.

What about the “Total Cell Count” value (HEK-293T; [1]) of the same compound?
The value was 318 and 143.

What about the “Population Apoptotic (%)” value (HEK-293T; [2]) of the same compound?
The value was 30.6% and 27.73%.

And the “Population Fragmented Nuclei (%)” value (HEK-293T; [2])?
Its value is 4.29% and 5.11%.

What about the “Population Hoechst High Intensity Objects (%)” value (HEK-293T; [2]) of the same compound?
The value was 1.06% and 0%.

What about the “Population Membrane Permeable-Phenotype (%)” value (HEK-293T; [2]) of the same compound?
The value was 0%.

What about the “Population Mitochondria Different-Phenotype (%)” value (HEK-293T; [2]) of the same compound?
Its value is 23.53% and 63.64%.

And the “Population Mitotic Cells (%)” value (HEK-293T; [2])?
Its value is 69.4% and 72.27%.

And the “Population Normal (%)” value (HEK-293T; [2])?
The value was 98.94% and 100%.

And the “Population Pyknosed Nuclei (%)” value (HEK-293T; [2])?
The value was 65.36% and 86.86%.

What about the “Population Tubulin-Different-Phenotype (%)” value (HEK-293T; [2]) of the same compound?
Its value is 85.88% and 81.82%.

What about the “Total Cell Count” value (HEK-293T; [2]) of the same compound?
Its value is 283 and 137.

What about the “Population Apoptotic (%)” value (HEK-293T; [3]) of the same compound?
The value was 21.51% and 22.81%.

And the “Population Fragmented Nuclei (%)” value (HEK-293T; [3])?
Its value is 1.41% and 5.26%.

What about the “Population Hoechst High Intensity Objects (%)” value (HEK-293T; [3]) of the same compound?
The value was 0.2% and 0%.

What about the “Population Membrane Permeable-Phenotype (%)” value (HEK-293T; [3]) of the same compound?
The value was 1.89% and 0%.

And the “Population Mitochondria Different-Phenotype (%)” value (HEK-293T; [3])?
The value was 30.6% and 36.67%.

What about the “Population Mitotic Cells (%)” value (HEK-293T; [3]) of the same compound?
The value was 78.49% and 77.19%.

And the “Population Normal (%)” value (HEK-293T; [3])?
Its value is 99.8% and 100%.

What about the “Population Pyknosed Nuclei (%)” value (HEK-293T; [3]) of the same compound?
The value was 34.68% and 75%.

What about the “Population Tubulin-Different-Phenotype (%)” value (HEK-293T; [3]) of the same compound?
The value was 28.71% and 13.33%.

What about the “Population Apoptotic (%)” value (HEK-293T; [4]) of the same compound?
Its value is 59.41% and 71.68%.

What about the “Population Fragmented Nuclei (%)” value (HEK-293T; [4]) of the same compound?
The value was 4.91% and 5.67%.
